Several values for one entry are separate records, joined by “and”; a condition that tells them apart may be missing. Equal entries are not always repeated. Where two headings read alike, the source gives them in different places.
Experiments:
Format in all cases: cell-based, Human
HCT-116 = experiment: MTT cytotoxicity assay in normoxia and hypoxia, HCT-116; details: for HCR = hypoxic cytotoxicity ratio IC50 (aerobic)/IC50 (hypoxic): HCT-116; for IC50: Homo sapiens
In short: (§1)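 MCF-7 and HCT-116 were grown in DMEM; NCI-H460 in RPMI 1640 plus 10 mM HEPES; all media had 10% FBS, pyruvate and 1.5 g/L bicarbonate. Cells were seeded at 20000/well and grown 24 h at 20% O2, 5% CO2, 37 °C. Serial compound concentrations were then given for 24 h in normoxia, or for 6 h hypoxia (3% O2) followed by 18 h normoxia. MTT was read at 545 nm. IC50 came from linear regression of % inhibition versus log concentration, and HCR = IC50 normoxia/IC50 hypoxia.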

NCI-H460 = experiment: MTT cytotoxicity assay in normoxia and hypoxia, NCI-H460; details: for IC50: Homo sapiens
In short: as §1

HCT-116 cells = experiment: Cell cycle assay by flow cytometry; details: for Sub-G1 (%) / G1 (%) / G2/M (%) / S (%): 24 h
[1] = system: co-cultured HUVECs and fibroblasts; experiment: In vitro tube formation test; details: 2 μM, 11 days
In short: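 HUVECs were co-cultured with fibroblasts for 11 days in basal medium, solvent-control medium (0.2% DMSO), or solvent medium with test compound at 2 or 20 μM. Medium ± compound was renewed every 3 days, and suramin served as the kit positive control. HUVECs were stained with anti-CD31, and tube area, length, joints and paths were measured by image analyzer over 5 fields. Quadruplicate wells; mean ± SEM, n=4.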

[2] = system: caspase 3/7 in HCT-116 cells; experiment: Caspase 3/7 activity; details: 30 µM, 24 h
In short: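 HCT-116 cells were exposed to test compound at 30 µM for 24 h in normoxia or hypoxia. Cells were harvested, washed in PBS, centrifuged (350 g, 5 min) and stained with a FAM-FLICA caspase-3/7 inhibitor kit. Active caspase 3/7 was measured by flow cytometry. Data are mean ± SEM, n=3, compared with solvent control by one-way ANOVA with Tukey post hoc test.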

[3] = HCT-116, 24 h, read-out: Cytotoxicity (IC50) HCT-116 N
[4] = HCT-116, read-out: Cytotoxicity (IC50) HCT-116 H
[5] = HCT-116, read-out: Cytotoxicity (IC50), cell kill under hypoxia
[6] = NCI-H460, 24 h, read-out: Cytotoxicity (IC50) NCI-H460 N
[7] = NCI-H460, read-out: Cytotoxicity (IC50) NCI-H460 H

Compound	IC50 (HCT-116; [3]) [µM]	IC50 (HCT-116; [4]) [µM]	IC50 (NCI-H460; [6]) [µM]	IC50 (NCI-H460; [7]) [µM]	other results
NCCCNc1n[n+]([O-])c2ccccc2[n+]1[O-] [Compound 8b, N^1-(1,4-Dioxido-1,2,4-benzotriazine-3-yl)-1,3-propanediamine]	90.4 ± 3.5	54.8 ± 8	95.6 ± 33.9	79.5 ± 26.6	HCR = hypoxic cytotoxicity ratio IC50 (aerobic)/IC50 (hypoxic) (HCT-116): 1.7; IC50 (HCT-116; [5]): 54.8 µM
[O-][n+]1nc(NCCCNc2n[n+]([O-])c3ccccc3[n+]2[O-])nc2ccccc21 [Compound 9b, 3-(3-(1-Oxido-1,2,4-benzotriazin-3-yl)aminopropylamino)-1,2,4-benzotriazine-1,4-dioxide]	53.8 ± 4.7	28.7 ± 6.7	44.6 ± 4.3	21.4 ± 4.8	Sub-G1 (%) (HCT-116 cells; HCT-116, hypoxia, 15 µM): 4.3%; G1 (%) (HCT-116 cells; HCT-116, hypoxia, 30 µM): 28.1±1.2%; G2/M (%) (HCT-116 cells; HCT-116, hypoxia, 30 µM): 30.2±3.9%; S (%) (HCT-116 cells; HCT-116, hypoxia, 30 µM): 29.3±4.7%; Sub-G1 (%) (HCT-116 cells; HCT-116, hypoxia, 30 µM): 12.2% and 12.2±2.8%; Sub-G1 (%) (HCT-116 cells; HCT-116, normoxia, 15 µM): ~2.8%; G1 (%) (HCT-116 cells; HCT-116, normoxia, 30 µM): 35.0% and 35.0±5.1%; G2/M (%) (HCT-116 cells; HCT-116, normoxia, 30 µM): 48.0% and 48.0±1.9%; S (%) (HCT-116 cells; HCT-116, normoxia, 30 µM): 14.3±4.1%; Sub-G1 (%) (HCT-116 cells; HCT-116, normoxia, 30 µM): 2.1% and 2.1±0.1%; reduction of areas, lengths, paths and joints of tube formation [1]: 45-50%; HCR = IC50 (aerobic)/IC50 (hypoxia) (NCI-H460; NCI-H460): 2.1; level of active caspase 3/7 ([2]; HCT-116, hypoxia, solvent control 7%): ~23%; effect on level of active caspase 3/7 ([2]; HCT-116, normoxia): no apparent effect
1,2,4-benzotriazine-1-oxide [Compound 1]					effect on HCT-116 cell cycle (G2/M accumulation) (HCT-116 cells; data not shown): invalid
[O-][n+]1nc(NCCCCCCCCNc2n[n+]([O-])c3ccccc3[n+]2[O-])nc2ccccc21 [Compound 9g, 3-(8-(1-Oxido-1,2,4-benzotriazin-1-ium-3-yl)aminooctylamino)-1,2,4-benzotriazine-1,4-dioxide]	> 30	> 30	> 30	> 30	
NCCCCCCNc1n[n+]([O-])c2ccccc2[n+]1[O-] [Compound 8e, N^1-(1,4-Dioxido-1,2,4-benzotriazin-3-yl)-1,6-hexanediamine]	91.2 ± 16.2	62.9 ± 11	104 ± 15.1	68.7 ± 15.1	HCR = hypoxic cytotoxicity ratio IC50 (aerobic)/IC50 (hypoxic) (HCT-116): 1.5; IC50 (HCT-116; [5]): 62.1 µM
[O-][n+]1nc(NCCCCNc2n[n+]([O-])c3ccccc3[n+]2[O-])nc2ccccc21 [Compound 9c, 3-(4-(1-Oxido-1,2,4-benzotriazin-1-ium-3-yl)aminobutylamino)-1,2,4-benzotriazine-1,4-dioxide]	> 30	> 30	> 30	> 30	
[O-][n+]1nc(NCCCCCNc2n[n+]([O-])c3ccccc3[n+]2[O-])nc2ccccc21 [Compound 9d, 3-(5-(1-Oxido-1,2,4-benzotriazin-1-ium-3-yl)aminopentylamino)-1,2,4-benzotriazine-1,4-dioxide]	> 30	> 30	> 30	> 30	
